Published values pooled from the literature.
Protocols differ between the studies behind these lines.
SLCO1B1: Solute carrier organic anion transporter family member 1B1 (SLCO1B1, Homo sapiens, UniProt Q9Y6L6)
LNPEP: Leucyl-cystinyl aminopeptidase (LNPEP, Homo sapiens, UniProt Q9UIQ6)
MMP13: Collagenase 3 (MMP13, Homo sapiens, UniProt P45452)
CYP3A4: Cytochrome P450 3A4 (CYP3A4, Homo sapiens, UniProt P08684)
Cruzipain: Cruzipain (Trypanosoma cruzi, UniProt P25779)

Cc1ncsc1-c1ccc(CNC(=O)[C@@H]2C[C@@H](O)CN2C(=O)[C@@H](NC(=O)C2(F)CC2)C(C)(C)C)c(OCCOCCOCCN2CCN(c3cc(-c4ccccc4O)nnc3N)CC2)c1 — IC50 (Protein polybromo-1, bromodomain (PBRM1, Homo sapiens, UniProt Q86U86); cell-free assay, TR-FRET): 1500 nM
Oc1ccc(/C=C/c2cc(O)cc(O)c2)cc1 — IC50 (SLCO1B1; transporter uptake, inhibitor, fluorescence; CHO; 30 min, pH 7.4): 11200 nM
Cc1ccc(S(=O)(=O)Nc2cccc(-c3nnn[nH]3)c2)cc1C(F)(F)F — IC50 (LNPEP; enzyme activity, inhibitor, fluorescence): 2300 nM
Cn1nc(C(=O)NCc2ccc(C(=O)O)cc2)cc1-c1ccc2[nH]c(-c3cncnc3)cc2c1 — IC50 (MMP13; enzyme activity, inhibitor, FRET): 6.8 nM
CC(C)c1cc(NC(=O)Nc2ccc(F)c(F)c2)n(-c2ccccc2)n1 — IC50 (Kir3.1/Kir3.4 (Homo sapiens, UniProt P48544+P48549); enzyme activity in cells, inhibitor): 4100 nM
O=S(=O)(Nc1cccc(-c2nnn[nH]2)c1)c1scc2ccccc12 — IC50 (LNPEP; enzyme activity, inhibitor, fluorescence): 10900 nM
CCOc1ccc2c(-c3cc(C)nc(Nc4cc(OC)cc(C(F)(F)F)c4)n3)cnn2n1 — IC50 (Dual specificity protein kinase CLK2 (CLK2, Homo sapiens, UniProt P49760); enzyme activity, inhibitor): > 10000 nM
C[C@]12CC[C@@H]3c4ccc(OS(=O)(=O)O)cc4CC[C@H]3[C@@H]1CCC2=O — IC50 (SLCO1B1; transporter uptake, inhibitor, fluorescence; CHO; 30 min, pH 7.4): 60 nM
NCc1ccc(Nc2ncc(F)c(Nc3ccccc3)n2)cc1 — IC50 (Serine/threonine-protein kinase PAK 4 (PAK4, Homo sapiens, UniProt O96013); enzyme activity, inhibitor; lysate): > 10000 nM
Nc1nc(N)c2nc(CNc3ccc(C(=O)NCCc4ccccc4)cc3)cnc2n1 — IC50 (CYP3A4; enzyme activity, inhibitor, luciferase): 11200 nM
CCn1ncc2c1-c1cnc(N)c(c1)O[C@H](C)c1cc(F)ccc1-c1nn(C)nc1C2 — IC50 (Dual serine/threonine and tyrosine protein kinase (DSTYK, Homo sapiens, UniProt Q6XUX3); enzyme activity, inhibitor, radiometric): 583 nM
Cn1nc(C(=O)NCc2ccc(C(=O)O)cc2)cc1-c1ccc2[nH]c(-c3ccncc3)cc2c1 — IC50 (MMP13; enzyme activity, inhibitor, FRET): 0.92 nM
O=S(=O)(Nc1cccc(-c2nnn[nH]2)c1)c1cc2ccccc2s1 — IC50 (LNPEP; enzyme activity, inhibitor, fluorescence): 5900 nM
Oc1c2ccccc2c2c3c(cccc13)N=N2 — IC50 (Tyrosine-protein kinase JAK1 (JAK1, Homo sapiens, UniProt P23458); enzyme activity, inhibitor): 974 nM
Cc1cc(N2CCc3c(c(C)nn3CC34CCC(NC(=O)[C@@H]5COCCN5)(CC3)CC4)C2)c2cnn(C)c2n1 — IC50 (Toll-like receptor 7 (TLR7, Homo sapiens, UniProt Q9NYK1); IL-6 release, inhibitor): 0.7 nM
CO[C@H]1/C=C/O[C@@]2(C)Oc3c(C)c(O)c4c(O)c(c(/C=N/N5CCN(C)CC5)c(O)c4c3C2=O)NC(=O)/C(C)=C\C=C\[C@H](C)[C@H](O)[C@@H](C)[C@@H](O)[C@@H](C)[C@H](OC(C)=O)[C@@H]1C — IC50 (SLCO1B1; transporter uptake, inhibitor, fluorescence; CHO; 30 min, pH 7.4): 1300 nM
Clc1ccc2[nH]c3c(NCCCN4CCOCC4)ncnc3c2c1 — IC50 (Cruzipain; enzyme activity, inhibitor): 13000 nM
Cn1nc(C(=O)NCc2ccc(C(=O)O)cc2)cc1-c1ccc2[nH]c(-c3cccnc3)cc2c1 — IC50 (MMP13; enzyme activity, inhibitor, FRET): 5.8 nM
O=S(=O)(Nc1cccc(-c2nnn[nH]2)c1)c1ccc(Cl)c(Cl)c1Cl — IC50 (LNPEP; enzyme activity, inhibitor, fluorescence): 1200 nM
O=C(NCCN1CCCC1)c1cc(-c2ccc(CN3CCOCC3)cc2)nc2ccc(F)cc12 — IC50 (CYP3A4; enzyme activity, inhibitor; human, liver microsomes): > 100000 nM
COc1ccc(NC(=O)COC(=O)C(CC(C)C)N2C(=O)C3CC=CCC3C2=O)cc1Cl (stereo not shown) — IC50 (Cruzipain; enzyme activity, inhibitor, fluorescence): 900 nM
CN1CCN(c2ccc(Nc3ncc4cc(C#N)c(=O)n(C5CCCC5)c4n3)cc2)CC1 — IC50 (Calcium/calmodulin-dependent protein kinase type II subunit gamma (CAMK2G, Homo sapiens, UniProt Q13555); enzyme activity, inhibitor): 3870 nM
